Assay results as given in the RNAGym collection of RNA variant scans (doi:10.1002/anie.201605470).

B1: Osa-1-4 twister ribozyme (parent)
chain: CCGCCUAACACUGCCAAUGCCGGUCCCAAGCCCGGAUAAAAGUGGAGGGGGCGG

Variants of: B1
Assay: self-cleavage, relative activity (ratio to wild type); higher = more cleavage; co-transcriptional
Procedure, shortened: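 Relative activity is the fraction cleaved divided by that of the wild-type ribozyme. The library came from a DNA template for a 54-nucleotide Oryza sativa twister ribozyme, doped at the 48 positions downstream of the cleavage site with 97 % wild-type base and 1 % of each other base. After 2 h of in vitro transcription at 37 °C with co-transcriptional self-cleavage, the RNA was reverse-transcribed with a template-switching oligonucleotide, amplified by PCR and deep-sequenced, and reads with or without upstream sequence gave the cleavage status.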

Variant | self-cleavage
CCGCCUUACACUGCCAAUGCCGGUCACAAGCCCGGAUAAAAGUGGAGGGGGCGG [A7U C26A] | 0.02
CCGCCUUACACUGCCAAUGCCGGUCGCAAGCCCGGAUAAAAGUGGAGGGGGCGG [A7U C26G] | 0.05
CCGCCUUACACUGCCAAUGCCGGUCUCAAGCCCGGAUAAAAGUGGAGGGGGCGG [A7U C26U] | 0.07
CCGCCUUACACUGCCAAUGCCGGUCCCAAGCCGGGAUAAAAGUGGAGGGGGCGG [A7U C33G] | 0.03
CCGCCUUACACUGCCAAUGCCGGUCCCAAGCCUGGAUAAAAGUGGAGGGGGCGG [A7U C33U] | 0.08
CCGCCUUACACUGCCAAUGCCGGUCCCAAGCCAGGAUAAAAGUGGAGGGGGCGG [A7U C33A] | 0.03
CCGCCUUAUACUGCCAAUGCCGGUCCCAAGCCCGGAUAAAAGUGGAGGGGGCGG [A7U C9U] | 0.04
CCGCCUUAAACUGCCAAUGCCGGUCCCAAGCCCGGAUAAAAGUGGAGGGGGCGG [A7U C9A] | 0.05
CCGCCUUAGACUGCCAAUGCCGGUCCCAAGCCCGGAUAAAAGUGGAGGGGGCGG [A7U C9G] | 0.05
CCGCCUUACACUGCCAAUGCCGGUCCCAAGCCCGGAUAAAAGUGGAGGGGGAGG [A7U C52A] | 0.12
CCGCCUUACACUGCCAAUGCCGGUCCCAAGCCCGGAUAAAAGUGGAGGGGGUGG [A7U C52U] | 0.1
CCGCCUUACACUGCCAAUGCCGGUCCCAAGCCCGGAUAAAAGUGGAGGGGGGGG [A7U C52G] | 0.12
CCGCCUUACACUGCCAAUGUCGGUCCCAAGCCCGGAUAAAAGUGGAGGGGGCGG [A7U C20U] | 0.09
CCGCCUUACACUGCCAAUGACGGUCCCAAGCCCGGAUAAAAGUGGAGGGGGCGG [A7U C20A] | 0.06
CCGCCUUACACUGCCAAUGGCGGUCCCAAGCCCGGAUAAAAGUGGAGGGGGCGG [A7U C20G] | 0.11
CCGCCUUACACUGCCAAUGCCGGUCCCAAGCCCUGAUAAAAGUGGAGGGGGCGG [A7U G34U] | 0.07
CCGCCUUACACUGCCAAUGCCGGUCCCAAGCCCCGAUAAAAGUGGAGGGGGCGG [A7U G34C] | 0.1
CCGCCUUACACUGCCAAUGCCGGUCCCAAGCCCAGAUAAAAGUGGAGGGGGCGG [A7U G34A] | 0.08
CCGCCUUACACUGCCAAUGCCGGUCCCAAGCCCGGAUAAAACUGGAGGGGGCGG [A7U G42C] | 0.05
CCGCCUUACACUGCCAAUGCCGGUCCCAAGCCCGGAUAAAAUUGGAGGGGGCGG [A7U G42U] | 0.03
CCGCCUUACACUGCCAAUGCCGGUCCCAAGCCCGGAUAAAAAUGGAGGGGGCGG [A7U G42A] | 0.09
CCGCCUUACACUGCCAAUGCCGGUCCCAAGCCCGGAUAAAAGUCGAGGGGGCGG [A7U G44C] | 0.06
CCGCCUUACACUGCCAAUGCCGGUCCCAAGCCCGGAUAAAAGUUGAGGGGGCGG [A7U G44U] | 0.09
CCGCCUUACACUGCCAAUGCCGGUCCCAAGCCCGGAUAAAAGUAGAGGGGGCGG [A7U G44A] | 0.06

Variant | self-cleavage
CCGCCUUACACUGCCAAUUCCGGUCCCAAGCCCGGAUAAAAGUGGAGGGGGCGG [A7U G19U] | 0.1
CCGCCUUACACUGCCAAUACCGGUCCCAAGCCCGGAUAAAAGUGGAGGGGGCGG [A7U G19A] | 0.06
CCGCCUUACACUGCCAAUCCCGGUCCCAAGCCCGGAUAAAAGUGGAGGGGGCGG [A7U G19C] | 0.03
CCGCCUUGCACUGCCAAUGCCGGUCCCAAGCCCGGAUAAAAGUGGAGGGGGCGG [A7U A8G] | 0.09
CCGCCUUCCACUGCCAAUGCCGGUCCCAAGCCCGGAUAAAAGUGGAGGGGGCGG [A7U A8C] | 0.02
CCGCCUUUCACUGCCAAUGCCGGUCCCAAGCCCGGAUAAAAGUGGAGGGGGCGG [A7U A8U] | 0.07
CCGCCUGACACUGCCAAAGCCGGUCCCAAGCCCGGAUAAAAGUGGAGGGGGCGG [A7G U18A] | 0.38
CCGCCUGACACUGCCAAGGCCGGUCCCAAGCCCGGAUAAAAGUGGAGGGGGCGG [A7G U18G] | 0.49
CCGCCUGACACUGCCAACGCCGGUCCCAAGCCCGGAUAAAAGUGGAGGGGGCGG [A7G U18C] | 0.25
CCGCCUUACACUGCCAAUGCCGGUCCCAAGUCCGGAUAAAAGUGGAGGGGGCGG [A7U C31U] | 0.05
CCGCCUUACACUGCCAAUGCCGGUCCCAAGACCGGAUAAAAGUGGAGGGGGCGG [A7U C31A] | 0.01
CCGCCUUACACUGCCAAUGCCGGUCCCAAGGCCGGAUAAAAGUGGAGGGGGCGG [A7U C31G] | 0.06
CCGCCUUACACUGCCAAUGCCGGUCCCAACCCCGGAUAAAAGUGGAGGGGGCGG [A7U G30C] | 0.02
CCGCCUUACACUGCCAAUGCCGGUCCCAAACCCGGAUAAAAGUGGAGGGGGCGG [A7U G30A] | 0.06
CCGCCUUACACUGCCAAUGCCGGUCCCAAUCCCGGAUAAAAGUGGAGGGGGCGG [A7U G30U] | 0.02
CCGCCUUACAAUGCCAAUGCCGGUCCCAAGCCCGGAUAAAAGUGGAGGGGGCGG [A7U C11A] | 0.08
CCGCCUUACAUUGCCAAUGCCGGUCCCAAGCCCGGAUAAAAGUGGAGGGGGCGG [A7U C11U] | 0.05
CCGCCUUACAGUGCCAAUGCCGGUCCCAAGCCCGGAUAAAAGUGGAGGGGGCGG [A7U C11G] | 0.06
CCGCCUGACACUGCCAAUGCCGGUCCCAAGCCCGGAUAAAAGAGGAGGGGGCGG [A7G U43A] | 0.2
CCGCCUGACACUGCCAAUGCCGGUCCCAAGCCCGGAUAAAAGGGGAGGGGGCGG [A7G U43G] | 0.11
CCGCCUGACACUGCCAAUGCCGGUCCCAAGCCCGGAUAAAAGCGGAGGGGGCGG [A7G U43C] | 0.12
CCGCCUUACACUGCCAAUGCCGGUCCCAAGCCCGGAUAAAAGUGGAAGGGGCGG [A7U G47A] | 0.05
CCGCCUGACACUGCCAAUGCCGGUCCCAAGCCCGGAGAAAAGUGGAGGGGGCGG [A7G U37G] | 0.58
CCGCCUGACACUGCCAAUGCCGGUCCCAAGCCCGGACAAAAGUGGAGGGGGCGG [A7G U37C] | 0.46
